From publication PMC7114882 (ACS Omega, 2020)

How the values were obtained:
Assay type in all cases: cell-based
Jurkat cells [1] = assay: Methylene blue staining and TEM of Jurkat cells; conditions: 4 25 μM 1 h; celastrol 1 μM 24 h
Outline: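 Jurkat cells (3.0 × 10^6) received test compound (25 μM, 1 h, 37 °C) or celastrol (1 μM, 24 h). Cells were pelleted, washed in ice-cold PBS/0.1% NaN3/0.5% FBS and prefixed in 2.5% glutaraldehyde (4 °C, 40 min). Postfixing used 1% OsO4 (4 °C, 30 min), then agarose embedding and ethanol dehydration. Cells were resin-embedded (60 °C, 3 days) and cut into 150 nm sections for methylene blue light microscopy and TEM.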

[2] = system: intracellular Ca^2+ in Jurkat cells; assay: Flow cytometry analysis of Jurkat cells stained with Rhod-2 or Rhod-4; conditions: celastrol, Figure S7
Jurkat cells [3] = assay: MTT assay of Jurkat cells with 4 in the presence of inhibitors; conditions: 4 (25 μM), 1 h; BAPTA/AM 20 μM
Outline: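 Jurkat cells (1.0 × 10^5 cells/mL) in 10% FBS RPMI 1640 were preincubated with inhibitor for 30 min at 37 °C under 5% CO2, then given test compound (25 μM) for 1 h. After a further 4 h at 37 °C, 0.5% MTT in PBS was added. Formazan was dissolved overnight in 10% SDS/0.01 N HCl and absorbance read at 570 nm.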

[4] = system: mitochondrial membrane potential (ΔΨm) of Jurkat cells; assay: Measurement of mitochondrial membrane potential; conditions: 4 25 μM; CCCP 40 μM; DilC1(5) 500 nM
Outline: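 Jurkat cells (2.0 × 10^5) in 10% FBS RPMI 1640 were preincubated with or without CCCP (40 μM) for 30 min at 37 °C under 5% CO2, then exposed to test compound (25 μM) for 1 h. ΔΨm was probed with DilC1(5) (500 nM). Confocal imaging recorded bright field, DilC1(5) emission and compound emission.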

[5] = system: Jurkat cells (T-lymphocyte leukemia); assay: MTT assay of Jurkat cells
Outline: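 Jurkat cells (2.0 × 10^5 cells/mL) were exposed to test compound ([…]) in 10% FBS/RPMI 1640 for 24 h at 37 °C under 5% CO2. After adding 0.5% MTT in PBS and incubating 4 h at 37 °C, formazan was dissolved overnight in 10% SDS/0.01 N HCl. Absorbance was read at 570 nm.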

CC1=C(O)C(=O)C=C2C1=CC=C1[C@@]2(C)CC[C@@]2(C)[C@@H]3C[C@](C)(C(=O)O)CC[C@]3(C)CC[C@]12C [celastrol]
Cytoplasmic vacuolization, TEM (Jurkat cells [1]): vacuolization | Cytoplasmic vacuolization, methylene blue staining (Jurkat cells [1]): same intracellular morphological changes | Change in mitochondrial Ca2+ concentration (Rhod-2) [2]: small change

CC(=O)OCOC(=O)CN(CC(=O)OCOC(C)=O)c1ccccc1OCCOc1ccccc1N(CC(=O)OCOC(C)=O)CC(=O)OCOC(C)=O [BAPTA/AM, tetrakis(acetoxymethyl)-1,2-bis(2-aminophenoxy)ethane-N,N,N′,N′-tetraacetate]
Inhibition of cell death induced by 4 (MTT, microscopy) (Jurkat cells [3]): negligibly inhibits

Oc1c2ccccc2c2c3c(cccc13)N=N2 [SP600125]
Inhibition of cell death induced by 4 (MTT, microscopy) (Jurkat cells [3]): negligible inhibition

N#CC(C#N)=NNc1cccc(Cl)c1 [CCCP, Carbonyl cyanide 3-chlorophenylhydrazone]
Mitochondrial membrane potential (ΔΨm), emission of DilC1(5) [4]: decrease in ΔΨm was also observed

CN1CCN(CCCN2c3ccccc3Sc3ccc(C(F)(F)F)cc32)CC1 [TFP, trifluoperazine]
EC50 ([5]; Homo sapiens, Jurkat, read-out: EC50, cell death of Jurkat cells): ~50 µM | Cooperative effects with 4 on cell death of Jurkat cells ([5]; TFP with 4 (25 μM), data not shown): negligible

O=C(Nc1ccc2[nH]nc(-c3ccncc3)c2c1)[C@@H]1CCN(CC(=O)N2CCN(c3ccc(-c4ncccn4)cc3)CC2)C1 [SCH772984]
Inhibition of cell death induced by 4 (MTT, microscopy) (Jurkat cells [3]): negligible inhibition

N#CC(=C(/N)Sc1ccccc1N)/C(C#N)=C(/N)Sc1ccccc1N [U0126]
Inhibition of cell death induced by 4 (MTT, microscopy) (Jurkat cells [3]): negligible inhibition
